pIC50: −log10 of the molar value.
Experiments:
[1] = Oral bioavailability in Sprague-Dawley rat; format: ADME, organism-based; details: in vivo
Outline: (§1)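 Male Sprague-Dawley rats with femoral vein, femoral artery and gastric catheters; noncrossover design, 2 rats per route; cassette dosing of up to five compounds. i.v. target 1 mg/kg in 5% DMSO/20% Cavitron (pH 4), infused over 30 min. Oral gastric bolus target 2 mg/kg in 5% DMSO/6% Cavitron (pH 4). Plasma sampled to 24 h and measured by HPLC−MS/MS. Noncompartmental analysis; F from dose-normalized AUC(0−∞) relative to mean i.v. AUC.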

Rattus norvegicus = species on record: Rattus norvegicus; experiment: Unbound clearance in Sprague-Dawley rat; format: ADME, organism-based; details: in vivo
[2] = target: T1, Short transient receptor potential channel 5 (Homo sapiens, UniProt Q9UL62); experiment: Inhibition of TRPC5 (unknown origin)
T1 sequence (Q9UL62 whole entry): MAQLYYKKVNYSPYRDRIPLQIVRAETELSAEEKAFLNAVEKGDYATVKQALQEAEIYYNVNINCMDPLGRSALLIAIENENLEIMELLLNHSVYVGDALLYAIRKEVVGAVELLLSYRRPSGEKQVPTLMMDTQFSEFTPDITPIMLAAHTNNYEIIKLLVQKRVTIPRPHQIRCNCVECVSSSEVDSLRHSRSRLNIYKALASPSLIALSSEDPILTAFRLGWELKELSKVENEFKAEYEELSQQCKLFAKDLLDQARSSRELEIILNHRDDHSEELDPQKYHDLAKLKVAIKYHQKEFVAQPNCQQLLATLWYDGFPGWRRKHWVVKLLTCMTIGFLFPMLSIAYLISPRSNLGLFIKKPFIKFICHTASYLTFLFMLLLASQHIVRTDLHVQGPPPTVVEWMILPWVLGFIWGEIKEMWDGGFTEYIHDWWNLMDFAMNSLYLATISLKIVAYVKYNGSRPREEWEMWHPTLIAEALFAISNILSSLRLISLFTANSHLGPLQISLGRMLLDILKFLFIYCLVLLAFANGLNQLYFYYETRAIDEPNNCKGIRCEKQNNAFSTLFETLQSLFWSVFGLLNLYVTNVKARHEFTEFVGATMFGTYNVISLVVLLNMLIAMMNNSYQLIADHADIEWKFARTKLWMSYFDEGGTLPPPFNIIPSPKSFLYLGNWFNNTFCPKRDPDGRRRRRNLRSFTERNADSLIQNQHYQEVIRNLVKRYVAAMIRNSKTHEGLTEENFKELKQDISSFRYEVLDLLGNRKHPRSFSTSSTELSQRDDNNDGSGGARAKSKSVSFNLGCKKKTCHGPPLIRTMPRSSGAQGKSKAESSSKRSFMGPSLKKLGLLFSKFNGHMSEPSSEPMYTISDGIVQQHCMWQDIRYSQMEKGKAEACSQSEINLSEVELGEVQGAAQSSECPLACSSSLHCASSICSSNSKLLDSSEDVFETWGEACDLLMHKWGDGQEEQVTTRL

[3] = target: Transient receptor potential cation channel subfamily V member 4 (Homo sapiens, UniProt Q9HBA0); experiment: Antagonist activity at human TRPV4 expressed in BHK/AC9 or HEK MSR2 cells assessed as inhibition of GSK634775-induced Ca2+ flux pre-incubated for 10 mins before agonist addition by FLIPR assay
[4] = target: Transient receptor potential cation channel subfamily A member 1 (Homo sapiens, UniProt O75762); experiment: Inhibition of TRPA1 (unknown origin)
[5] = target: Transient receptor potential cation channel subfamily V member 1 (Homo sapiens, UniProt Q8NER1); experiment: Inhibition of TRPV1 (unknown origin)
[6] = target: T2, Short transient receptor potential channel 4 (Homo sapiens, UniProt Q9UBN4); experiment: Inhibition of TRPC4 (unknown origin)
T2 sequence (Q9UBN4 whole entry): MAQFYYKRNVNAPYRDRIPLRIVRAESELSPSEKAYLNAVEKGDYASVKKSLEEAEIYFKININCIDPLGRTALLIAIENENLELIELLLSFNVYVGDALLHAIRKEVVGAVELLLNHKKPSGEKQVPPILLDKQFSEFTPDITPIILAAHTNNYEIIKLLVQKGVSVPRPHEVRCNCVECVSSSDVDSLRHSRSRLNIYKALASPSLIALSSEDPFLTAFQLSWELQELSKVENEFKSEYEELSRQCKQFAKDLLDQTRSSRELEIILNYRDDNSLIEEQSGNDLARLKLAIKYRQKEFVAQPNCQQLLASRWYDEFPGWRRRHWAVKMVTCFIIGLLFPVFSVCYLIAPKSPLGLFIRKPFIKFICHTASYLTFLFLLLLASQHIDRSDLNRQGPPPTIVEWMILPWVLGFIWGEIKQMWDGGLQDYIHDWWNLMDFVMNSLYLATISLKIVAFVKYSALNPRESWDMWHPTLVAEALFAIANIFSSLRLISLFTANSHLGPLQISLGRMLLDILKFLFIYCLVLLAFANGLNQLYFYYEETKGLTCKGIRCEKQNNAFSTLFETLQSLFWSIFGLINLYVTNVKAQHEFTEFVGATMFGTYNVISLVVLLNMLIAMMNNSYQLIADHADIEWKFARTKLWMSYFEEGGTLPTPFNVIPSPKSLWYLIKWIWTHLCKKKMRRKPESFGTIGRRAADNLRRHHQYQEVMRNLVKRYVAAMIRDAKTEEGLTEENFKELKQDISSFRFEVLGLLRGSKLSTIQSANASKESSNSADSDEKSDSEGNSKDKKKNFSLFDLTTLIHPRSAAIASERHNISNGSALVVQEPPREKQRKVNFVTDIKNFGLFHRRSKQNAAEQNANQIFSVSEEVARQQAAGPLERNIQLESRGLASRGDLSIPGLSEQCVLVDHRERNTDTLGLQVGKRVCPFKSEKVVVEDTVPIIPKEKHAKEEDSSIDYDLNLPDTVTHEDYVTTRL

[7] = Clearance in iv dosed Sprague-Dawley rat; format: ADME, organism-based; details: in vivo; outline: as §1
[8] = Fraction unbound in Sprague-Dawley rat plasma; format: ADME, cell-free

Chain of Transient receptor potential cation channel subfamily V member 1 (Q8NER1 whole entry): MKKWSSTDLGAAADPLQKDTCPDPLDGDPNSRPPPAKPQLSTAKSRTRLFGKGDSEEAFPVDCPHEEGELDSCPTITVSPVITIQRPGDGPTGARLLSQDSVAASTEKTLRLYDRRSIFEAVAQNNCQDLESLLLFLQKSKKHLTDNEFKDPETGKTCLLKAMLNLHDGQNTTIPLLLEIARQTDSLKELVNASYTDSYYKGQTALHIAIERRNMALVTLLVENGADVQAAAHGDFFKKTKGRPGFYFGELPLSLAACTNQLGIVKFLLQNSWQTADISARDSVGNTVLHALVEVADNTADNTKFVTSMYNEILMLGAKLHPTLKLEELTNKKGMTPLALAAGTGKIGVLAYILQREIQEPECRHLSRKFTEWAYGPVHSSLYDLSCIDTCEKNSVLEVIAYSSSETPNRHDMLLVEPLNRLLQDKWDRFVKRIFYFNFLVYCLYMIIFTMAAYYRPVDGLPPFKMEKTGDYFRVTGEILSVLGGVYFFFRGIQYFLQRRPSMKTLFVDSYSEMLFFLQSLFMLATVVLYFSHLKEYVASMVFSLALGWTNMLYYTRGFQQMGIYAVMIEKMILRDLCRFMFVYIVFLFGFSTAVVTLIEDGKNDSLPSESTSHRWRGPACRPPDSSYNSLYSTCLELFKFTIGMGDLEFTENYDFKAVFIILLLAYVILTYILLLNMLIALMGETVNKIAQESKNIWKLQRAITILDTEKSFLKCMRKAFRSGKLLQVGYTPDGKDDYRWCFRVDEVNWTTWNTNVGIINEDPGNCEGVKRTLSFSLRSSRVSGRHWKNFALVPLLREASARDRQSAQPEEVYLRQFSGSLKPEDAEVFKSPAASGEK
Chain of Transient receptor potential cation channel subfamily A member 1 (O75762 whole entry): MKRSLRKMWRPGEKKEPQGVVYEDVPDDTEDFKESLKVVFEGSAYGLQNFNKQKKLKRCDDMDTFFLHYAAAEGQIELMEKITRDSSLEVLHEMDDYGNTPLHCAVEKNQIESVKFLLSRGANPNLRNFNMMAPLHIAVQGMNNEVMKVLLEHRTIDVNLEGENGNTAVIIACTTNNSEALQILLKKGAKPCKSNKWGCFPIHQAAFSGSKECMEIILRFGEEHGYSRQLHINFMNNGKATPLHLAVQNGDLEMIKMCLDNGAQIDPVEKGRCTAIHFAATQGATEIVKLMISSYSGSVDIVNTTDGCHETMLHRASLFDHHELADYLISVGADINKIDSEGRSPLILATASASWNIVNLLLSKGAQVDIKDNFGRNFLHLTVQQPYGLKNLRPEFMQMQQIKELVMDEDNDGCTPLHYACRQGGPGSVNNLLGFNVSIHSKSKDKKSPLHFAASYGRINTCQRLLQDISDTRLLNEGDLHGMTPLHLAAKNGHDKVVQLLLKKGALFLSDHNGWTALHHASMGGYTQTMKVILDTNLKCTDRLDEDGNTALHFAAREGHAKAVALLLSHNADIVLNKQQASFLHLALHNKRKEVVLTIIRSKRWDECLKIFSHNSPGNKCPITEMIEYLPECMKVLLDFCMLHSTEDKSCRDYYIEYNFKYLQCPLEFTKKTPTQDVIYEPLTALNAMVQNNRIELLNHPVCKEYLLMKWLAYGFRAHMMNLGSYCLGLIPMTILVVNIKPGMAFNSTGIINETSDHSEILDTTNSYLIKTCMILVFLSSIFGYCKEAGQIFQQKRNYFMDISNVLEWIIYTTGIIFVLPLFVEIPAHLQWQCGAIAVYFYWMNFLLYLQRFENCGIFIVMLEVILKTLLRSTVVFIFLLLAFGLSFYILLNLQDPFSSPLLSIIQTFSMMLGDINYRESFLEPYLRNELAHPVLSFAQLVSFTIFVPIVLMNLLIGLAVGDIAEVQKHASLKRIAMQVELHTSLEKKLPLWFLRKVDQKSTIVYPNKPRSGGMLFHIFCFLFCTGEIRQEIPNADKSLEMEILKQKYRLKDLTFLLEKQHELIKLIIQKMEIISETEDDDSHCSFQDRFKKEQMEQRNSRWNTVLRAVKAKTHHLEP
Chain of Transient receptor potential cation channel subfamily V member 4 (Q9HBA0 whole entry): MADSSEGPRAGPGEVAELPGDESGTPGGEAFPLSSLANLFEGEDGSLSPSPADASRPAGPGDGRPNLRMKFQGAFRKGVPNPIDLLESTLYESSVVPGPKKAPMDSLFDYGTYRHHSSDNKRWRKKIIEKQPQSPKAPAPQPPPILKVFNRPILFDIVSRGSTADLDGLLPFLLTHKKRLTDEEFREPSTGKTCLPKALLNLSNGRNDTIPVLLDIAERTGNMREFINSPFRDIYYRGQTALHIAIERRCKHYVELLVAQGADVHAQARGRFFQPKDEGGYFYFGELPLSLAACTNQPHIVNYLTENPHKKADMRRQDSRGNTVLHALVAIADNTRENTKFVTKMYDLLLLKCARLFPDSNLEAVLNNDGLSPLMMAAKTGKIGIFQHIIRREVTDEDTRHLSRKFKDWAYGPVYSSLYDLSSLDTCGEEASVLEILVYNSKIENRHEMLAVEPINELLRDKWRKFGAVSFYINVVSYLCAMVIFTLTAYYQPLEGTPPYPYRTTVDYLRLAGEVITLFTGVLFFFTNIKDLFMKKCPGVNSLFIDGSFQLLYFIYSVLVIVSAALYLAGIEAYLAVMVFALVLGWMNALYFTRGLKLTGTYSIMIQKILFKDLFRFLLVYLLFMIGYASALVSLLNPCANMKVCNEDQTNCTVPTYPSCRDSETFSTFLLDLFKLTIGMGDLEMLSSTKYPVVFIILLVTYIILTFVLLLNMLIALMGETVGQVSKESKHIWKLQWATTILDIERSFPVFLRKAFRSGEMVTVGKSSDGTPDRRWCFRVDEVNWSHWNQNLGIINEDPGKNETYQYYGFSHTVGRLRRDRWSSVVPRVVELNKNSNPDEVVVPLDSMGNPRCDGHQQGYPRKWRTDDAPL

bioavailability [1]: 35%
CL free (Rattus norvegicus): 966 mL/min/kg
pIC50 [2]: < 5.00
pIC50 [3]: 8.60
pIC50 [4]: < 5.00
pIC50 [5]: < 5.00
pIC50 [6]: < 5.00
clearance [7]: 58 mL/min/kg
fraction unbound [8]: 0.059
Compound: N#Cc1ccc(O[C@H]2CN(S(=O)(=O)c3ccc(Cl)cc3Cl)C[C@@]2(O)CO)cc1F

From ChEMBL document CHEMBL4152379, “Discovery of Pyrrolidine Sulfonamides as Selective and Orally Bioavailable Antagonists of Transient Receptor Potential Vanilloid-4 (TRPV4)” (J Med Chem, 2018)
